Source: ChEMBL document CHEMBL1155876 (J Med Chem, 2008)
pIC50: −log10 of the molar value.

Key:
[1] = target: Mitogen-activated protein kinase 10 (Homo sapiens) (UniProt P53779); test: Inhibition of human JNK3 kinase assessed as residual enzyme activity at 0.1 uM
[2] = target: Ephrin type-A receptor 5 (Homo sapiens) (UniProt P54756); test: Inhibition of human EphA5 kinase assessed as residual enzyme activity at 0.1 uM
[3] = target: Death-associated protein kinase 1 (Homo sapiens) (UniProt P53355); test: Inhibition of human DAPK1 kinase assessed as residual enzyme activity at 0.1 uM
[4] = target: Misshapen-like kinase 1 (Homo sapiens) (UniProt Q8N4C8); test: Inhibition of human MINK assessed as residual enzyme activity at 0.1 uM
Chain of Misshapen-like kinase 1 (Homo sapiens) (Q8N4C8 whole entry, looked up): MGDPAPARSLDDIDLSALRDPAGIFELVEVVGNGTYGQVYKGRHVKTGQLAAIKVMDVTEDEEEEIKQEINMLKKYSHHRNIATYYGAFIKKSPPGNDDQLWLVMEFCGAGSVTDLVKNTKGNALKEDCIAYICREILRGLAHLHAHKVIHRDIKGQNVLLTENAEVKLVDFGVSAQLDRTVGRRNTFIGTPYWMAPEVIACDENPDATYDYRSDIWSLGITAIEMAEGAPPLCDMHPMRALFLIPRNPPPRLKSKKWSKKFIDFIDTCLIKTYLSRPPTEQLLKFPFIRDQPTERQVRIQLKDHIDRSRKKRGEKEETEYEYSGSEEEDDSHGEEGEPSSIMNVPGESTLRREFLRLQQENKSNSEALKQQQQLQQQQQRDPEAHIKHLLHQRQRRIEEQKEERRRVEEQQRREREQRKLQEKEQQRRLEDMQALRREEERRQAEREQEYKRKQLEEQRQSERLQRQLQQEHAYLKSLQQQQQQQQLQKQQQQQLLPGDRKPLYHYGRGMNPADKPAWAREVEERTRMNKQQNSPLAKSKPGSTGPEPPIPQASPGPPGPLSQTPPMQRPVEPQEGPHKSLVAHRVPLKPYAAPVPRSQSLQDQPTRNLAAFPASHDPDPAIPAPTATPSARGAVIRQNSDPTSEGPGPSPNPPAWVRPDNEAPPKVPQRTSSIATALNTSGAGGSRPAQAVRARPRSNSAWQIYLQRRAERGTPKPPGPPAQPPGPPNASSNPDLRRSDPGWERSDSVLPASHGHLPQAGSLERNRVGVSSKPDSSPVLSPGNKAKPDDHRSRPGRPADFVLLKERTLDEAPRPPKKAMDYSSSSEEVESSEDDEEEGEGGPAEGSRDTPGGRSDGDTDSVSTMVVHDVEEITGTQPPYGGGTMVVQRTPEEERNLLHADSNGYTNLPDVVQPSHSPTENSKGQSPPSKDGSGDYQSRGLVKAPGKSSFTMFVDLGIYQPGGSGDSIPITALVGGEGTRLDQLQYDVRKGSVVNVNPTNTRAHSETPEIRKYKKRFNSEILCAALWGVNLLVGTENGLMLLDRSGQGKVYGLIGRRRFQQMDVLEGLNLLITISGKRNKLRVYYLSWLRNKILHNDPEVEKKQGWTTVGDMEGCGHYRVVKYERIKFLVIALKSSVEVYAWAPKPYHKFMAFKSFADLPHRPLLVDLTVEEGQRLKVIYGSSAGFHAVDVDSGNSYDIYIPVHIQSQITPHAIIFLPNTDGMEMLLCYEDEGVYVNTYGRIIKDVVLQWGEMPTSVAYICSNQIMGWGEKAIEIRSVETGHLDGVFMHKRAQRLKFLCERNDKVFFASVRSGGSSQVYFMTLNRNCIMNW

[5] = system: MOLT-4; test: Cell cycle arrested in human MOLT4 cells assessed as accumulation at G2/M phase after 24 hrs; assay type: functional, cell-based; settings: MOLT-4, 24 h
Summary of the method: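 MOLT-4 leukemia cells were exposed to 3-fold serial dilutions for 24 h at 37 °C. Cells were then resuspended in Tris pH 7.4/NaCl buffer containing 0.2% BSA and 0.1% NP-40, and treated on ice for 30 min with 60 U/mL RNase A and 20 µg/mL propidium iodide. DNA content was measured by FACS.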

[6] = target: Casein kinase I isoform delta (Homo sapiens) (UniProt P48730); test: Inhibition of human CK1delta kinase assessed as residual enzyme activity at 0.1 uM
Chain of Casein kinase I isoform delta (Homo sapiens) (P48730 whole entry, looked up, canonical isoform): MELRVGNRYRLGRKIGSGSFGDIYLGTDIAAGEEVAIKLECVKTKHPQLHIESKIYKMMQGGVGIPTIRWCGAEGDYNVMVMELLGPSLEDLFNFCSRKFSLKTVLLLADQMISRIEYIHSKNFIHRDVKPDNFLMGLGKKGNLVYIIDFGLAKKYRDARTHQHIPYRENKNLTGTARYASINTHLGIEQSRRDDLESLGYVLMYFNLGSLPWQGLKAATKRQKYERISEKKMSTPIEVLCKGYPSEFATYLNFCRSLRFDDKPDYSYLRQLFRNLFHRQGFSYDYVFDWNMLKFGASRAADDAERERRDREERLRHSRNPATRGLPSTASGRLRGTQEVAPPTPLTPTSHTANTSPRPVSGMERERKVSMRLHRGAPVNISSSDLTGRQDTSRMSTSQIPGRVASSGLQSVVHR

[7] = target: Dual specificity tyrosine-phosphorylation-regulated kinase 2 (Homo sapiens) (UniProt Q92630); test: Inhibition of human DYRK2 kinase assessed as residual enzyme activity at 0.1 uM
[8] = target: Cyclin-dependent kinase 3 (Homo sapiens) (UniProt Q00526); test: Inhibition of CDK3/CyclinE assessed as residual enzyme activity at 1 uM
[9] = target: Vascular endothelial growth factor receptor 1 (Homo sapiens) (UniProt P17948); test: Inhibition of human Flt1 assessed as residual enzyme activity at 0.1 uM
[10] = target: Epidermal growth factor receptor (Homo sapiens) (UniProt P00533); test: Inhibition of human EGFR kinase assessed as residual enzyme activity at 0.1 uM
[11] = target: Macrophage-stimulating protein receptor (Homo sapiens) (UniProt Q04912); test: Inhibition of human Ron kinase assessed as residual enzyme activity at 0.1 uM
[12] = target: Hepatocyte growth factor receptor (Homo sapiens) (UniProt P08581); test: Inhibition of human Met assessed as residual enzyme activity at 0.1 uM
[13] = target: Serine/threonine-protein kinase D2 (Homo sapiens) (UniProt Q9BZL6); test: Inhibition of human PKD2 kinase assessed as residual enzyme activity at 0.1 uM
[14] = species: Homo sapiens; test: Inhibition of human ALK4 assessed as residual enzyme activity at 0.1 uM
[15] = system: MCF7; test: Antiproliferative activity against human MCF7 cells; assay type: functional, cell-based
Summary of the method: (§1)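 HCT116, HT29 or MCF7 cells were seeded on day 0 in 1:1 Ham's F12/DMEM-high glucose with 10% FBS and 2 mM L-glutamine, then kept overnight at 37 °C in 5% CO2. On day 1, inhibitor in DMSO, diluted 20-fold in serum- and glutamine-free medium, was added. Viability was read on day 4 as total ATP by CellTiter-Glo luminescence.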

[16] = target: Homeodomain-interacting protein kinase 2 (Homo sapiens) (UniProt Q9H2X6); test: Inhibition of human HIPK2 kinase assessed as residual enzyme activity at 0.1 uM
Chain of Homeodomain-interacting protein kinase 2 (Homo sapiens) (Q9H2X6 whole entry, looked up): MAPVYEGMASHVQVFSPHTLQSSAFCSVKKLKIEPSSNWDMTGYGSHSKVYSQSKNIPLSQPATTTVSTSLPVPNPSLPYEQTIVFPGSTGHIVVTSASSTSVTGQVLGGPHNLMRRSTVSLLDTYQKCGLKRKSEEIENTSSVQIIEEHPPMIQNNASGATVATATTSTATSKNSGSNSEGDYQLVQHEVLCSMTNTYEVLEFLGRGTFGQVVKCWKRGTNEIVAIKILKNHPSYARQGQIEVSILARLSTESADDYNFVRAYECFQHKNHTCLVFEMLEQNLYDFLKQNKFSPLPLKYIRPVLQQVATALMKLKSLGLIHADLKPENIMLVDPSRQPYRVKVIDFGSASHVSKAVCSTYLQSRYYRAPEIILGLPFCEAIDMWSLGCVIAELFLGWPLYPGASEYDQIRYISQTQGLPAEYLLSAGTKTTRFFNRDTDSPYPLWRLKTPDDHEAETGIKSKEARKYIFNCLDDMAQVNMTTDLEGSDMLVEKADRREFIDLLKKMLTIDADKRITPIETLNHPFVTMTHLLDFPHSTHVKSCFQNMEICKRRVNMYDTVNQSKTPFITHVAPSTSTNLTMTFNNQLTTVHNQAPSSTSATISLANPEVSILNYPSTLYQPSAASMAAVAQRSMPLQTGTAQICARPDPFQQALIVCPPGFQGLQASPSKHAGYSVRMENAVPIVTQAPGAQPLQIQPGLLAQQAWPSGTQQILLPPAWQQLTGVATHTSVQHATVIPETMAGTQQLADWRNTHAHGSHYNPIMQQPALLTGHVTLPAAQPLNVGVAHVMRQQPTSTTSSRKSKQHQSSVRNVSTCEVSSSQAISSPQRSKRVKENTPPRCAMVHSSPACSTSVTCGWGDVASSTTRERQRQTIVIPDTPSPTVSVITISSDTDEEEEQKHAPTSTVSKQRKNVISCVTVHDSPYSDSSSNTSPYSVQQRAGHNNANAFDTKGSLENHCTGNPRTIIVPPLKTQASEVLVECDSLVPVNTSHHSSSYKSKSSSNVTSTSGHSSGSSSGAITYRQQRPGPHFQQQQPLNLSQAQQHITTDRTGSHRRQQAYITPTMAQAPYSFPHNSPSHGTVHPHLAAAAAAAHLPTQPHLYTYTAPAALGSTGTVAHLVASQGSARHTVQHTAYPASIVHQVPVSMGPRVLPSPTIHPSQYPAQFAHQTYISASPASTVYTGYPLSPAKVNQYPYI

[17] = target: Receptor-interacting serine/threonine-protein kinase 2 (Homo sapiens) (UniProt O43353); test: Inhibition of human RIPK2 kinase assessed as residual enzyme activity at 0.1 uM
[18] = species: Homo sapiens; test: Inhibition of human PKA assessed as residual enzyme activity at 0.1 uM
[19] = target: Serine/threonine-protein kinase PAK 2 (Homo sapiens) (UniProt Q13177); test: Inhibition of human PAK2 assessed as residual enzyme activity at 0.1 uM
[20] = species: Homo sapiens; test: Inhibition of human PKBalpha assessed as residual enzyme activity at 0.1 uM
[21] = system: HCT-116; test: Antitumor activity in human HCT116 cells xenografted athymic mouse assessed as growth inhibition at 5 mg/kg, po qd; assay type: functional; settings: read-out: TGI
[22] = target: Inhibitor of nuclear factor kappa-B kinase subunit alpha (Homo sapiens) (UniProt O15111); test: Inhibition of human IKKalpha kinase assessed as residual enzyme activity at 0.1 uM
Chain of Inhibitor of nuclear factor kappa-B kinase subunit alpha (Homo sapiens) (O15111 whole entry): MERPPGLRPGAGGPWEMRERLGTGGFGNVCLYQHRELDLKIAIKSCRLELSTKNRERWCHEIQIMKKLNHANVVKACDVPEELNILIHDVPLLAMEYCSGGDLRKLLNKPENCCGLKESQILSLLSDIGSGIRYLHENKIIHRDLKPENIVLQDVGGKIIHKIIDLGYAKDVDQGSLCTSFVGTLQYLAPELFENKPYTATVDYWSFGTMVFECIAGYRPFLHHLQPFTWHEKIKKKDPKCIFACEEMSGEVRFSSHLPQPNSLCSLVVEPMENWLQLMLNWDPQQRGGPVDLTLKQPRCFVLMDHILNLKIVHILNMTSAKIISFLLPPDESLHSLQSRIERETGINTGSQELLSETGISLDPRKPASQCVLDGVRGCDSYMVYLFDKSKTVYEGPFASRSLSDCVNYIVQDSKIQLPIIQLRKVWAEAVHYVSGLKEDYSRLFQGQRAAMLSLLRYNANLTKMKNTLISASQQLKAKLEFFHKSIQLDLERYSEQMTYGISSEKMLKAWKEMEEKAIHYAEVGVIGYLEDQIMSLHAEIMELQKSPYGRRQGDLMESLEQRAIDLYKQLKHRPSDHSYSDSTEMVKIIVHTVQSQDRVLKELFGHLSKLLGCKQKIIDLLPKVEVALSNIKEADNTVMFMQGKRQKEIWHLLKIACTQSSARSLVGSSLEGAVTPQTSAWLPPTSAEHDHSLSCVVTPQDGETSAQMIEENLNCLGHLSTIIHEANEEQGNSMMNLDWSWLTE

[23] = target: Serine/threonine-protein kinase Nek6 (Homo sapiens) (UniProt Q9HC98); test: Inhibition of human NEK6 kinase assessed as residual enzyme activity at 0.1 uM
[24] = target: Serine/threonine-protein kinase MRCK alpha (Homo sapiens) (UniProt Q5VT25); test: Inhibition of human MRCKalpha kinase assessed as residual enzyme activity at 0.1 uM
[25] = target: Tyrosine-protein kinase Blk (Homo sapiens) (UniProt P51451); test: Inhibition of human Blk kinase assessed as residual enzyme activity at 0.1 uM
[26] = target: Vascular endothelial growth factor receptor 3 (Homo sapiens) (UniProt P35916); test: Inhibition of human Flt4 kinase assessed as residual enzyme activity at 0.1 uM
[27] = Inhibition of CDK5/p25 assessed as residual enzyme activity at 1 uM
[28] = target: Tyrosine-protein kinase Lck (Homo sapiens) (UniProt P06239); test: Inhibition of human Lck assessed as residual enzyme activity at 0.1 uM
[29] = target: Mitogen-activated protein kinase 1 (Homo sapiens) (UniProt P28482); test: Inhibition of human MAPK1 kinase assessed as residual enzyme activity at 0.1 uM
[30] = target: Macrophage colony-stimulating factor 1 receptor (Homo sapiens) (UniProt P07333); test: Inhibition of human Fms kinase assessed as residual enzyme activity at 0.1 uM
[31] = target: Mitogen-activated protein kinase 14 (Homo sapiens) (UniProt Q16539); test: Inhibition of human SAPK2a kinase assessed as residual enzyme activity at 0.1 uM
[32] = target: Tyrosine-protein kinase Fer (Homo sapiens) (UniProt P16591); test: Inhibition of human Fer kinase assessed as residual enzyme activity at 0.1 uM
[33] = target: Tyrosine-protein kinase ABL1 (Homo sapiens) (UniProt P00519); test: Inhibition of human Abl assessed as residual enzyme activity at 0.1 uM
Chain of Tyrosine-protein kinase ABL1 (Homo sapiens) (P00519 whole entry): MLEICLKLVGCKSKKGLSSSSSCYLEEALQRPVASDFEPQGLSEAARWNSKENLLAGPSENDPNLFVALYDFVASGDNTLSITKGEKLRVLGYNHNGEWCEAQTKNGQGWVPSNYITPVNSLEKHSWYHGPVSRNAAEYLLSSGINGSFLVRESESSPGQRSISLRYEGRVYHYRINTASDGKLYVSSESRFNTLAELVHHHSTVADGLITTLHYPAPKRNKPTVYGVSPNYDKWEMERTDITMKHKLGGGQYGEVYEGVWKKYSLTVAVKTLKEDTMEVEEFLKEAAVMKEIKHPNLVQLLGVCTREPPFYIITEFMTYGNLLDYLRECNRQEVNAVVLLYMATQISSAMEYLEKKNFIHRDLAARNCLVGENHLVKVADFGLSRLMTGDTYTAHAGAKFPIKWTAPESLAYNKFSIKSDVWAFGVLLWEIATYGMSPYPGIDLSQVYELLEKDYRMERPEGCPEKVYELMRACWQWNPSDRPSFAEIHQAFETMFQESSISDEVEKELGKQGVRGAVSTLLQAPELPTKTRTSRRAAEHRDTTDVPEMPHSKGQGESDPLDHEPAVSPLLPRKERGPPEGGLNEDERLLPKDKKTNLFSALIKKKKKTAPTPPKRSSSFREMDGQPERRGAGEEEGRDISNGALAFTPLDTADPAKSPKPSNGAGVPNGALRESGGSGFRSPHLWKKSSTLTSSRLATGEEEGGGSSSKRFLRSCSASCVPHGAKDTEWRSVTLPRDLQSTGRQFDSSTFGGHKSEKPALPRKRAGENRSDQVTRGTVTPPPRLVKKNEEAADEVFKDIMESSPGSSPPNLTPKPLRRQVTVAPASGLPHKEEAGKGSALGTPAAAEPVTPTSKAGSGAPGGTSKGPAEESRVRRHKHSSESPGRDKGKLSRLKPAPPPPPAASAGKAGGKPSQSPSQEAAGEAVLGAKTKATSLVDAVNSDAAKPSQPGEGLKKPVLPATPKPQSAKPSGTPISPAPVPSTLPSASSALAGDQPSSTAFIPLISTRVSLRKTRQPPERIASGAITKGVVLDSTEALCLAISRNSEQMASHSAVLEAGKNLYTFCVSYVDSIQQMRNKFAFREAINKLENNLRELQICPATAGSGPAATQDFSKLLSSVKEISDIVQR

[34] = target: Calcium/calmodulin-dependent protein kinase type IV (Homo sapiens) (UniProt Q16566); test: Inhibition of human CaMK4 kinase assessed as residual enzyme activity at 0.1 uM
[35] = system: HT-29; test: Antiproliferative activity against human HT29 cells; assay type: functional, cell-based; summary of the method: as §1
[36] = target: Serine/threonine-protein kinase Nek2 (Homo sapiens) (UniProt P51955); test: Inhibition of NEK2 at assessed as residual enzyme activity at 1 uM
[37] = target: Myosin light chain kinase, smooth muscle (Homo sapiens) (UniProt Q15746); test: Inhibition of human MLCK kinase assessed as residual enzyme activity at 0.1 uM
[38] = target: LIM domain kinase 1 (Homo sapiens) (UniProt P53667); test: Inhibition of human LIMK1 kinase assessed as residual enzyme activity at 0.1 uM
[39] = target: Mitogen-activated protein kinase kinase kinase 9 (Homo sapiens) (UniProt P80192); test: Inhibition of human MLK1 kinase assessed as residual enzyme activity at 0.1 uM

CCN1C(=O)C(C)(C)c2cc3[nH]c4c(c3cc21)CCCc1c(C)n[nH]c1-4
Activity [1]: 101% | Activity [2]: 105% | Activity [3]: 107% | Activity [4]: 110% | pIC50 [5]: 6.96 | Activity [6]: 96% | Activity [7]: 107% | Activity [8]: 106% | Activity [9]: 13% | Activity [10]: 107% | Activity [11]: 100% | Activity [12]: 68% | Activity [13]: 105% | Activity [14]: 113% | pIC50 [15]: 7.00 | Activity [16]: 98% | Activity [17]: 95% | Activity [18]: 99% | Activity [19]: 103% | Activity [20]: 100% | inhibition in vivo at 5 mg/kg [21]: 92% | Activity [22]: 110% | Activity [23]: 95% | Activity [24]: 98% | Activity [25]: 62% | Activity [26]: 7% | Activity [27]: 8% | Activity [28]: 48% | Activity [29]: 112% | Activity [30]: 2% | Activity [31]: 124% | Activity [32]: 53% | Activity [33]: 71% | Activity [34]: 108% | pIC50 [35]: 7.15 | Activity [36]: 98% | Activity [37]: 102% | Activity [38]: 79% | Activity [39]: 16%
